PMI act hi M6P = human PMI activators, high substrate, primary screen, biochemical, fluorescence intensity, near-saturating mannose 6-phosphate; Mannose-6-phosphate isomerase (Homo sapiens), P34949; coupled PMI enzyme assay, resazurin fluorescence, 20 min; stronger effect = higher value; 1 = untreated enzyme, 0 = substrate-free blank; activation factor at 20 µM; 190,000 compounds, 0.34% hits; AID 1216, 2008;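 active = activation factor of 2 or more at 20 µM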
Target sequence (P34949 whole entry, looked up): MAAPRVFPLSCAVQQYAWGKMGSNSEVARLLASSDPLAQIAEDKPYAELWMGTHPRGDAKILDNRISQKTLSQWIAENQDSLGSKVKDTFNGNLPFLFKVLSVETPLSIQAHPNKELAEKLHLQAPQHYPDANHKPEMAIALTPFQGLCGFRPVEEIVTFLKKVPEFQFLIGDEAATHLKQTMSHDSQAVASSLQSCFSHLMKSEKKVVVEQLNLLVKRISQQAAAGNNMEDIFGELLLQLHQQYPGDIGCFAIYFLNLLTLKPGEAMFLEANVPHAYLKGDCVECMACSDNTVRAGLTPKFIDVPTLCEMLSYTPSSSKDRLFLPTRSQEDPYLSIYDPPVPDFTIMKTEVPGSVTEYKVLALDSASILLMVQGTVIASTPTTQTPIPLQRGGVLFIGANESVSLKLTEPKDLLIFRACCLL
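Technique: Diaphorase-driven resazurin-to-resorufin fluorescence, excitation 544, emission 590 nm | Assay system: Human PMI in coupled enzyme assay | Times: Enzyme reaction with compound 20 min at room temperature | Medium: HEPES-buffered pH 7.4 with magnesium and detergent | Reagent: Mannose-6-phosphate 1.0 mM (near-saturating) plus 0.22 mM NADP+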
Calpain2 inh = inhibitors of pig calpain II, primary screen, biochemical, fluorogenic peptide substrate, 1536-well; purified calpain II, 30 min; inhibition, % at 16 µM; 220,000 compounds, 0.37% hits;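 active = inhibition above about 50%, limit read from the data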
Rad51 HR inh = human RAD51 strand exchange inhibitors, primary screen, biochemical, fluorescence. AID 1385, 2008. 200,000 compounds, 0.085% hits. DNA repair protein RAD51 homolog 1 (Homo sapiens), Q06609. hRad51 DNA strand exchange, fluorescence dequenching. inhibition, % at 10 µM;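 active = inhibition above 40% at the single screening dose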;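 note: 0% = DMSO control wells and 100% = blanks with heterologous ssDNA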
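Assay system: Human Rad51 nucleoprotein filaments preassembled on unlabelled ssDNA | Reagent: Donor/quencher-labelled 47-bp dsDNA substrate | Doses: One concentration, 10 µM final | Times: 37 °C 15-min filament assembly, 30-min compound preincubation, 15-min exchange | Technique: Fluorescein emission 520 nm, excitation 485 nm | Benchmarks: Plate control and blank wells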
PMI act = activators of human PMI, primary screen, biochemical, fluorescence intensity, near-Km mannose 6-phosphate; Mannose-6-phosphate isomerase (Homo sapiens), P34949; purified human PMI, coupled resazurin fluorescence, 20 min; stronger effect = higher value; 1 = vehicle control, 0 substrate-free wells; activation factor at 20 µM; 190,000 compounds, 0.005% hits; AID 1214, 2008;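 active = activation factor of 2 or more at 20 µM, relative to plate controls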
Efa HMGR inh = inhibitors of E. faecalis class II HMGR, primary screen, biochemical, Enterococcus faecalis. HMG-CoA reductase (Enterococcus faecalis, mvaE). purified E. faecalis HMGR, NADPH absorbance 340 nm kinetic. inhibition, % at 10 µM. 190,000 compounds, 0.41% hits. AID 1066, 2008;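 active = inhibition above a set limit, the median over all tested compounds plus 3 SD, cut at about 9.5% in these data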;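 note: enzyme runs in reverse so mevalonate oxidation gives rising NADPH absorbance; 0% = complete reaction with DMSO and 100% = background rate lacking mevalonate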
Starred values were filed as active, the others as inactive; i = inactive; / = no result given. In the library only some 1.1% were active in any assay of this set; here they are far more common.

SMILES	PMI act hi M6P	Calpain2 inh	Rad51 HR inh	PMI act	Efa HMGR inh
N#Cc1cc2c([nH]c1=S)CCCC2	2*	-5	/	1.8	-7
CCC(=O)N(NC1=NS(=O)(=O)c2ccccc21)S(=O)(=O)c1ccc(C)cc1	1.2	12	-2	1.1	3
O=C(O)CCCCCCC1C(=O)NC(=O)N1CCC(O)C1CCCCC1 (stereo not given)	1	-2	2	1	17*
Cc1ccc(NC(=O)N2CCC(=O)N2)cc1	2*	7	0	1.3	-1
CC(C)(C)c1ccc(/C([O-])=C(/C(=S)NCc2ccco2)[n+]2ccccc2)cc1	1.3	6	8	1.2	-4
CSc1nncc(/C(C)=N/O)n1	1	-1	1	1.1	-6
Cc1nnc(SCc2ccccc2Cl)n1CC1CCCO1 (stereo not given)	1.1	0	0	1.1	16*
Cc1ccc(C(=O)NC(C)c2ccc3c(c2)OCO3)s1 (stereo not given)	0.9	-24	6	1	13*
CCN(CC)CCCN=Cc1c(O)n(-c2ccccc2C)c(=O)c2ccccc12	/	-7	2	/	/
CCN(C(=O)c1cc2c(C)nc3ccccc3c2o1)c1cc(Cl)ccc1OC	/	-26	-13	/	/
CC/C(=N/Nc1ccccc1Cl)c1cnnc(-c2ccccc2)n1	2.1*	-14	5	1.6	-2
CC(CCCC(C)(C)O)NC(=O)c1ccc(OC2CCN(C(=O)C3CC3)CC2)cc1 (stereo not given)	1.1	17	26	1	10*
Cc1ccccc1NC(=O)Cc1nc(CSc2nnc(-c3ccc4c(c3)OCO4)o2)cs1	1	-39	0	1	0
COC(=O)C1=C(C)N(Cc2ccco2)C(=O)/C1=C\c1ccc([N+](=O)[O-])cc1	1.2	-15	-51	1.2	10*
C[C@H]1[C@H](C)CC[C@]2(C(=O)O)CC[C@]3(C)C(=CC[C@@H]4[C@@]5(C)CC[C@H](O)C(C)(C)[C@@H]5CC[C@]43C)[C@H]12	/	-59	-5	/	/
O=C1OCC2=C1C(c1ccccc1)CC(=O)N2c1ccccc1 (stereo not given)	1.1	-18	51*	1.2	-4
O=C(O)c1cccc2c1C(=O)c1ccccc1-2	/	-4	6	/	/
c1ccc(-c2noc(CN3CCN(c4cnccn4)CC3)n2)cc1	1	-9	/	0.7	0
Cc1ccc(C)c(OCCCC(=O)Nc2nccs2)c1	0.9	69*	-4	0.9	-2
CCOC(=O)c1c(C)[nH]c(C(=O)N2CCN(c3ccc(OC)cc3)CC2)c1C	0.9	36	-7	1	-6
CCCCC(CC)CNC(=O)C(Cc1ccccc1)NS(=O)(=O)c1ccc2c(c1)CCC(=O)N2 (stereo not given)	1	-6	4	1	1
O=C(O)c1ccc(NC2=C(Cl)C(=O)c3ccccc3C2=O)cc1	/	58*	-7	/	/
Cc1cccc(C(=O)Nc2cccc(C(=O)N3CCOCC3)c2)c1	0.9	-10	/	0.9	-1
O=c1cc(N2CCCCC2)c(-c2ccccc2)nn1Cc1c(Cl)cccc1Cl	1.1	-2	4	0.9	-1
CCCCn1c(CN2CCN(c3cccc(Cl)c3)CC2)nc2c1c(=O)[nH]c(=O)n2C	1	-28	-11	1	9.8*
SMILES	PMI act hi M6P	Calpain2 inh	Rad51 HR inh	PMI act	Efa HMGR inh
COc1cc(NS(=O)(=O)c2ccc(NC(=S)NC(=O)CC(C)C)cc2)nc(OC)n1	1	-26	5	1	13*
CC(C)c1ccc(-c2noc(C3CCCN(C(=O)c4ccc(F)cc4F)C3)n2)cc1 (stereo not given)	0.9	77*	1	0.9	-2
O=C(CN1C(=O)NC(Cc2ccccc2)C1=O)Nc1ccc(F)cc1 (stereo not given)	1	-19	-6	0.9	-1
COC(=O)C(NNc1ccccc1)(NC(=O)c1ccccc1F)C(F)(F)F (stereo not given)	2.3*	-13	2	1.5	5
CCOC(=O)C1CSc2[nH]c(=O)sc2C1c1ccccc1 (stereo not given)	1.8	20	-19	1.4	2
CC(C)(C)c1ccc(/C=N/NC(=S)NCc2ccccc2)cc1	1.1	-16	-17	0.9	0
Cc1cccc2[nH]c(SCC(=O)O)nc12	1.1	-9	-1	1.1	-2
CC(=O)c1sc2nc(-c3cccs3)ccc2c1N	2.1*	-205	-8	1.7	-1
CCC/C(=N/Nc1ccc(Cl)cc1)c1cnnc(-c2ccccc2)n1	/	/	6	/	/
CC(C)(O)C#Cc1ccc(C(=O)NCc2ccccc2F)cc1	1	-9	13	0.9	-1
COc1ccc(N=c2ssnc2Cl)cc1	0.3	-7	1	0.2	16*
Cc1nc(S(=O)(=O)N2CCN(C3c4ccccc4-c4ccccc43)CC2)cn1C	/	-31	-4	/	/
Cn1c(=O)n(CC(=O)Nc2ccccc2)c2ccccc21	0.8	1	4	0.8	-10
CCn1c(COc2ccc(Cl)cc2)nnc1SC1CCc2ccccc2C1=O (stereo not given)	0.6	52*	2	0.8	0
CCn1c2ccc(OC)cc2c2nc3ccccc3nc21	1	-17	-4	0.9	0
C=CCN1C=CC(=O)CC1	/	-7	7	/	/
CCCCn1c(=O)[nH]c(=O)c2c1nc(-c1ccccc1F)n2Cc1ccccc1OC	1	-10	23	1	-5
CSC1=NSC2=NC(=O)/C(=C\c3coc4ccccc4c3=O)C(=N)N12	1.7	-93	i	1.3	1
CCOC(=O)c1c2c(c(=S)n(-c3ccccc3)c1N)CCC2	0.6	51*	-7	0.7	-5
O=C(CN1C(=O)C2CCCCC2C1=O)N1CCN(c2ccc(F)cc2)CC1 (stereo not given)	1	-5	5	1	1
c1ccc(-c2nc(NCc3cccnc3)c3ccccc3n2)cc1	1	20	4	0.9	4
C/C(=N\N=C(/N)c1nonc1N)c1ccc2c(c1)OCO2	/	18	-3	/	/
CCOCCCNC(=S)NCCCNc1nc2c(C)cc(C)cc2cc1C#N	2.1*	-202	-5	1.7	1
O=C(O)c1cccc(N/N=C/c2sc(N3CCOCC3)nc2-c2ccccc2)c1	2.5*	-42	4	1.6	-3
Cc1ccc(N2NC(C)(c3cccs3)NC2=S)cc1 (stereo not given)	2.7*	1	/	1.6	-4
CC(=O)c1ccc(N2CCN(C(=O)Cc3n[nH]c(=O)c4ccccc34)CC2)cc1	1.1	-15	-6	1.2	13*

Screening results as filed in PubChem BioAssay.
